Sampled rows, rich in hits. Any-hit rate of the full collection: about 1.9%.
SUMO1-SIM PPI: SUMO1-SIM interaction modulation. P63165. SUMO1 binding to a labelled peptide, TR-FRET, 1 h. inhibition, % at 20 µM. hit rate 0.33% among 360,000. AID 602429; in the data active means inhibition above about 37%
Scp1 inh: blocks human Scp-1 phosphatase activity; AID 493091; inhibition, % at 20 µM; hit rate 0.88% among 340,000; Recombinant Scp1, phosphopeptide, malachite green phosphate absorbance; Q9GZU7;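 active means inhibition above about 50% at 20 µM, limit read from the data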;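 further: plate controls were DMSO wells with enzyme for no effect and wells lacking enzyme for full effect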
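System: truncated SCP-1 phosphatase (76-261aa); medium: Tris acetate buffer pH 5.5 with MgCl2 and Tween-20; incubation: 45 min room-temperature reaction, 5 min colour, 30 min stabiliser; compound: single 20 µM dose, 1% DMSO; reagent: Phosphorylated 17-residue peptide substrate; read-out: % inhibition at 20 µM; technique: colorimetric free-phosphate detection, absorbance 630 nm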
STEP inh: inhibitors of human striatal-enriched phosphatase STEP; P54829; recombinant STEP, OMFP fluorogenic substrate, fluorescence; inhibition, % at 20 µM; hit rate 0.25% among 360,000;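 active means inhibition at 20 µM, scaled per plate between control wells, above about 37%, limit read from the data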;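 further: 0% = DMSO with enzyme and substrate and 100% = substrate only without enzyme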
Target sequence (P54829 whole entry, looked up): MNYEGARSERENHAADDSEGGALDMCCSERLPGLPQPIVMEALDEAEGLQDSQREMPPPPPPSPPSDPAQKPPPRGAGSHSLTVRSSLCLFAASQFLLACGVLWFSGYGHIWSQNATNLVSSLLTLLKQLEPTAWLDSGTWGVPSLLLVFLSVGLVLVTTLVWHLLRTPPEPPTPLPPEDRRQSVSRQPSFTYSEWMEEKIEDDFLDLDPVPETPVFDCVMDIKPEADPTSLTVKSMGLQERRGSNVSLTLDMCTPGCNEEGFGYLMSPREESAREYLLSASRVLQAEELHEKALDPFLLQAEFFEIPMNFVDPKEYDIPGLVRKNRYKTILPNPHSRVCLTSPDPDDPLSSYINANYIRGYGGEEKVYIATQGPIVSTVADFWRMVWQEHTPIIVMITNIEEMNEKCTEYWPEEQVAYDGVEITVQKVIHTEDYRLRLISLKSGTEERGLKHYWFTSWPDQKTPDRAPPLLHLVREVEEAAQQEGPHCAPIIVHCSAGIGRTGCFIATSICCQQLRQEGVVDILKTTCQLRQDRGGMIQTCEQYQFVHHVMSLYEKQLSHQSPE
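Assay system: isolated STEP enzyme / Timing: 20 min at room temperature, dark / Doses: 20 µM, 1% DMSO / Technique: fluorescence intensity, excitation 480 nm, emission 540 nm / Reagent: fluorogenic phosphatase substrate OMFP at 25 µM final / Measure: percent inhibition scaled to no-enzyme and uninhibited-enzyme controls, plate-pattern corrected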
FAS TE block: inhibitors of human fatty acid synthase thioesterase domain. P49327. recombinant FAS-TE, OMFH fluorogenic substrate, fluorescence endpoint. inhibition, % at 15 µM. hit rate 0.67% among 360,000;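 active means compounds whose normalised, plate-corrected inhibition of enzyme fluorescence in the single-dose primary screen is 50% or more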;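 further: 0% = DMSO with enzyme and 100% = substrate without enzyme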
LMPTP inh: LMPTP (human) inhibition | P24666 | recombinant LMPTP-A, OMFP fluorogenic substrate, fluorescence intensity | inhibition, % at 20 µM | hit rate 0.22% among 360,000 | AID 651560;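 active means compounds that cut the enzyme signal by at least half of the control window in the single-dose screen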;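 further: plate controls were DMSO wells with enzyme plus substrate for no effect and substrate without enzyme for full effect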
Target sequence (P24666 whole entry, looked up): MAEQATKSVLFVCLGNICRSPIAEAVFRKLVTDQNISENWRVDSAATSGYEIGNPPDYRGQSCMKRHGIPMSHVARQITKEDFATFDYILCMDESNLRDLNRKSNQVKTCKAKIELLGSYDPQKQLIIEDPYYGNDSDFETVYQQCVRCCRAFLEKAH
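Assay system: LMPTP-A, protein tyrosine phosphatase of low molecular weight / Medium: pH 6.0 Bis-Tris buffer with DTT and Triton X-100 / Schedule: 50 min enzyme reaction at room temperature, protected from light / Measured by: endpoint fluorescence intensity from OMFP dephosphorylation / Read-out basis: % inhibition relative to no-enzyme and uninhibited control wells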
FAS-TE conf: FAS thioesterase (human) inhibition, confirmation | shares compounds with FAS TE block | recombinant FAS-TE, OMFH fluorogenic substrate, fluorescence | inhibition, % at 15 µM | hit rate 45% among 2,300 | AID 624325;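 active means compounds inhibiting the enzyme by at least 50% at 15 µM in any one of the replicates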;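 further: 0% = enzyme with DMSO only and 100% = wells lacking enzyme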
An asterisk follows results filed as active; x = no result given.

SMILES | SUMO1-SIM PPI | Scp1 inh | STEP inh | FAS TE block | LMPTP inh | FAS-TE conf
COc1ccc(OC)c(NC(=O)COc2cc(O)c3c(c2)OC(C)(C)CC3=O)c1 | 0.5 | x | 1.5 | 19.6 | 1.2 | x
COc1ccc(Cn2cc(CN(C)C3CN(Cc4cn(Cc5ccc(OC)cc5)nn4)S(=O)(=O)C3)nn2)cc1 (configuration not stated) | 1.2 | x | x | -12.1 | 0.5 | x
COc1ccc(C2=Nc3ccccc3N(C(=O)c3ccc(C(F)(F)F)cc3)C2C(=O)NCc2ccccc2)cc1 (configuration not stated) | -6.2 | x | x | x | 0.4 | x
C[C@@]12C(=O)N(c3cccc(F)c3)C(=O)N1[C@H](c1ccc(Cl)cc1)[C@@H]1C(=O)N(C3CCCCC3)C(=O)[C@@H]12 | -0.2 | -5.2 | -0.6 | 38.8 | 0.3 | x
CC1(C)CC(=O)C=C(c2ccc(COC(=O)Cc3ccccc3)cc2)C1=O | -30.6 | x | 1.9 | 73.4* | 1.1 | 18.7
CC(C)CCN1C(=O)c2ccc(C(=O)OCn3nnc4ccccc4c3=O)cc2C1=O | -10.8 | -4.3 | 0.3 | 55.0* | 1.3 | 16.9
COc1ccc(C(=O)CC(C(=O)O)c2ccc(OC)c(OC)c2)cc1OC (configuration not stated) | -1.2 | x | 0.3 | -7.4 | -0.4 | x
Cc1cc(C)c(C#N)c(SCC(=O)c2ccc(Cl)cc2Cl)n1 | -18.1 | -9.8 | 2.5 | 71.7* | 2.0 | 37.3*
CCOC1=C2[C@H](c3ccc(CC)cc3)N(S(=O)(=O)c3ccc(C)cc3)C[C@H]2C(C#N)(C#N)C(C#N)(C#N)C1 | 8.6 | x | -0.1 | 80.1* | 1.8 | 11.2
N#CC1CCN(C(=O)c2ccc3c(Cl)c4c(nc3c2)CCCC4)CC1 | -11.7 | -6.8 | -2.3 | 77.9* | -0.5 | 85.5*
CC1(C)CC(=O)C=C(c2ccc(-c3cnn(Cc4ccccc4)c3)cc2)C1=O | -34.2 | x | 2.9 | 59.8* | 2.4 | 70.7*
CCN1Cc2c(/C=C/c3ccccc3)nc3ccc(OC)cc3c2N(c2cccc(Cl)c2)C1 | 5.3 | 14.4 | -0.2 | 76.6* | 2.0 | 85.0*
COc1cccc(C2Nc3c(F)cc(Br)cc3C3C=CCC32)c1OC (configuration not stated) | 8.1 | -10.5 | -2.3 | 28.2 | 2.8 | x
Cc1ccc2cc(COC(=O)c3cccc([N+](=O)[O-])c3)c(=O)[nH]c2c1 | -8.9 | -0.8 | 0.2 | 62.9* | 1.9 | 27.0
CCN1C(=O)[C@H]2[C@@H](c3ccc(-c4ccc(C(C)=O)cc4)cc3)N3CCC[C@@]3(C(=O)OC)[C@H]2C1=O | -3.8 | -2.3 | 0.0 | 14.1 | -0.2 | x
Cc1nnc(-c2ccc(N3CCOCC3)c([N+](=O)[O-])c2)o1 | -35.1 | -5.5 | 0.0 | -1.2 | 1.3 | x
CN1OC[C@@H]2CN(S(=O)(=O)c3cc(Cl)cc(Cl)c3)[C@H](c3ccc(-c4ccc(C#N)cc4)cc3)C[C@@H]21 | 1.2 | x | 0.7 | 45.1 | 3.0 | x
COc1cc(OC)nc(NC(=O)COC(=O)c2cccc(Cl)c2)n1 | 2.5 | 5.6 | -1.6 | -8.7 | 1.6 | x
CN(C)S(=O)(=O)c1ccc(C(=O)NNc2nc(-c3ccccc3)c3cc(Br)ccc3n2)cc1 | 11.7 | 5.4 | -2.2 | 30.5 | 1.5 | x
Cc1cccc2cc(/C=N/Nc3ccc(C(=O)O)cc3)c(Cl)nc12 | 6.7 | -12.6 | -0.4 | 53.9* | -0.6 | 49.7*
O=C(c1[nH]c(C(F)(F)F)nc1-c1ccccc1)N1CCN(c2cccc(C(F)(F)F)n2)CC1 | 3.1 | x | -1.5 | -6.7 | 0.8 | x
O=C(Nc1cccc(C(=O)O)c1)/C(=C\c1cccc([N+](=O)[O-])c1)NC(=O)c1ccc(Br)cc1 | -27.4 | x | -0.5 | 69.2* | -1.6 | 75.4*
O=C(Nc1cccc(S(=O)(=O)NC2=NCCCCC2)c1)c1cc(-c2ccc(Cl)cc2)nc2ccccc12 | -10.7 | 0.2 | -2.5 | 57.3* | 3.0 | 26.5
O=C(c1ccc(Cl)cc1)[C@@H]1[C@@H]2C(=O)N(c3cccc4ccccc34)C(=O)[C@@H]2C2c3ccccc3C=NN21 (some centres not stated) | 6.2 | -4.0 | -0.4 | 85.4* | 3.7 | 40.5
CC(=O)c1ccc(N(C(=O)c2ccco2)C(C(=O)NC2CCCC2)c2ccc(N3CCOCC3)cc2)cc1 (configuration not stated) | -1.7 | -1.7 | -3.1 | 55.1* | -1.8 | 52.3*
SMILES | SUMO1-SIM PPI | Scp1 inh | STEP inh | FAS TE block | LMPTP inh | FAS-TE conf
O=C(NC1CCCCC1)C1CC(=O)N(c2cccc([N+](=O)[O-])c2)C1 (configuration not stated) | -10.5 | 2.5 | -0.4 | 79.7* | 0.1 | 84.1*
Cc1ccc(C(=O)N/C(=C\c2cccc([N+](=O)[O-])c2)C(=O)Nc2cccc(C(=O)O)c2)cc1 | -15.2 | 8.0 | -4.4 | 55.3* | -0.1 | 59.8*
O=C(Nc1nc(-c2ccccc2)c(C(=O)c2ccccc2)s1)c1ccc(S(=O)(=O)N2CCCCC2)cc1 | -2.2 | -9.8 | -2.3 | 86.4* | 0.6 | 9.4
COc1cc([N+](=O)[O-])ccc1-c1ccc(/C=N\n2cnnc2)o1 | -3.6 | 12.0 | 30.6 | -38.8 | 21.6 | x
Cc1ccc(NC(=O)CCCN2C(=O)/C(=C/C=C/c3ccccc3)SC2=S)cc1 | 1.3 | -7.3 | 0.9 | 13.2 | 1.3 | x
COc1ccc2c(c1)OC[C@H]1[C@H]2N2C(=O)c3ccccc3NC(=O)[C@@]2(C)[C@H]1c1ccccc1 | 12.4 | -6.5 | -0.7 | 69.8* | 2.8 | 31.1
N#Cc1nc2ccccc2n1OCc1ccccc1 | -0.5 | x | -0.2 | 7.4 | -0.5 | x
O=C(NCc1cccnc1)c1cc(C2CCCN(S(=O)(=O)c3cccs3)C2)on1 (configuration not stated) | 1.4 | x | -2.6 | 2.7 | -0.4 | x
CCOCCCn1c(=O)c(NC(=O)c2ccc(OCC)cc2)c2n(c1=S)CCCCC2 | -2.7 | 10.4 | -1.5 | 12.0 | -2.1 | x
CNC(=O)CSc1nc2nn(-c3ccccc3)c(=O)c-2c2n1CCCCC2 | -15.3 | 2.8 | -0.4 | -2.1 | -0.7 | x
O[C@@H]1CN(Cc2ccc(-n3cccn3)cc2)CC[C@H]1N1CCN(c2ccccc2F)CC1 | -1.5 | -6.2 | 0.6 | -4.7 | -0.4 | x
O=C(NN1C(=O)c2ccccc2NC1c1ccc([N+](=O)[O-])o1)c1ccc([N+](=O)[O-])cc1 (configuration not stated) | -9.5 | 0.2 | -1.3 | 30.5 | 1.5 | x
O=C1C(F)=CC(COC(c2ccccc2)(c2ccccc2)c2ccccc2)OC1n1cc(F)c(=O)[nH]c1=O (configuration not stated) | 12.1 | -5.3 | -3.4 | 70.0* | 1.5 | 52.0*
C[C@@H]1NC(=O)c2cc([N+](=O)[O-])cc(I)c2OCC[C@@H](C(N)=O)NC(=O)[C@H](CCCCN)NC1=O | -20.7 | -8.1 | 2.2 | -6.7 | -2.4 | x
Cc1ccc(C2CC(c3ccc(Br)cc3)=NN2C(=O)CSC2=NN3CCCC(=O)N=C3S2)cc1 (configuration not stated) | -3.7 | -7.4 | 1.1 | 54.2* | 4.7 | 9.5
COc1ccc(S(=O)(=O)N(C(=O)c2ccncc2)c2ccc3oc4c(c3c2)CCCC4)cc1 | 1.1 | -14.0 | -1.5 | 59.6* | 2.2 | 25.5

Source: PubChem BioAssay (Sanford-Burnham Center for Chemical Genomics)
